Sampled rows, rich in hits. Any-hit rate of the full collection: about 2.4%.
b-catenin transl: modulators of beta-catenin nuclear translocation, primary screen, imaging, HeLa cells, immunofluorescence, high-content. nuclear translocation activity, % at 5 µM. 190,000 compounds, 0.3% hits. AID 1665, 2009;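 active = nuclear translocation activity above 50% at 5 µM, with a well cell count of 50 or more; inconclusive = wells under 50 cells across six images, flagged as toxic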;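 also: per-cell ratio of nuclear to cytoplasmic median beta-catenin stain intensity; plate controls were DMSO negative control for no effect and GSK-3 inhibitor IX positive control for full effect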
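System: HeLa cells, endogenous beta-catenin; compound dosing: 5 µM primary single dose, 0.1% DMSO, 0.02–20 µM confirmation series; incubation: 24 h compound exposure at 37°C, 5% CO2; signal: beta-catenin immunofluorescence imaging with DAPI; evaluation: % activation, nuclear-to-cytoplasmic median beta-catenin signal ratio per cell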
INS promoter inh: inhibitors of insulin promoter-driven GFP, primary screen, imaging, TRM-6 cells, eGFP reporter, cell count | reporter expression induced with tamoxifen | inhibition, % at 2 µM | 130,000 compounds, 0.9% hits | AID 1273, 2008;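 active = inhibition above the mean plus 3 SD, with well images judged a real hit on visual review, cut at about 60% in these data, passing the limit was not always enough; inconclusive = inhibition over the cutoff but images rejected on review; inactive = inhibition not above the cutoff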
HSV augment: enhancers of HSV replication in host cells, fold increase, host cell viability. HSV replication augmentation in cells. maximum fold increase. 220,000 compounds, 0.005% hits. AID 1956, 2009; in the data active = maximum fold increase above about 1.5; inconclusive = no clear call, values can overlap the other calls; tested in PC3 cells
ROMK mod: ROMK potassium channel modulators, primary screen, cell-based, thallium flux, MLSMR library. Tet-inducible ROMK, thallium flux fluorescence; actives lie on both sides. B-score at 10 µM. 130,000 compounds, 2% hits. AID 1918, 2009. ATP-sensitive inward rectifier potassium channel 1 (Homo sapiens), P48048;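 active = signal ratio slope over the read window, or its plate-corrected B-score, at least 3 SD from the plate mean, either direction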;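 also: B-score of the F/F0 ratio slope over 7 to 12 s after thallium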
Target sequence (P48048 whole entry, looked up): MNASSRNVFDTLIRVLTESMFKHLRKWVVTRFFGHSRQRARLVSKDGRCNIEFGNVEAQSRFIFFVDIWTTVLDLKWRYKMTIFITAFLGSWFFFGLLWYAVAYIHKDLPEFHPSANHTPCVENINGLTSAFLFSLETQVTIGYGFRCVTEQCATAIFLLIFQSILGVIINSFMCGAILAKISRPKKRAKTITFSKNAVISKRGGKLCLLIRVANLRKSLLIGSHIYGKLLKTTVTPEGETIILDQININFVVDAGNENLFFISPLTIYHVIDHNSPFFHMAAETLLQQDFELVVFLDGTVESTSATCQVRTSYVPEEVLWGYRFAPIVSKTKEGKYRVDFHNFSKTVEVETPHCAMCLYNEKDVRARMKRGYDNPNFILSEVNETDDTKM
MT stabilizer: microtubule stabilizers in HeLa cells, primary screen, imaging, high-content imaging; 200,000 compounds, 0.83% hits; AID 2205, 2009; % tubulin-high responders, % at 10 µM; HeLa tubulin immunostaining HCS, 24 h; share of cells brighter than vehicle mean+2SD;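 active = plate Z-score above 3 for both tubulin-high and condensed-nucleus cell shares, with cell loss under 80%, at 10 µM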;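 also: anti alpha tubulin signal scored within the nucleus-defined area of each cell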
* marks the source's active call; other numbers are inactive results.

For Cc1c(C(=O)C(=O)N2CCC3(CC2)OCCO3)c2ccccc2n1C the results were b-catenin transl -1, INS promoter inh 58, HSV augment inactive, ROMK mod -0.11 and MT stabilizer 2.
CC(Cc1ccccc1)NC(=O)/C=C/C(=O)O (stereo not drawn) was read as b-catenin transl -1, INS promoter inh 78*, HSV augment inactive, ROMK mod 0.56 and MT stabilizer 2.
Cc1cc(C=O)c(C)n1C1CCCCC1 was read as INS promoter inh 69*, HSV augment inactive, ROMK mod -0.53 and MT stabilizer 2.
Screening O=C1NC(=S)NC(=O)C1=Cc1cccc2cc3ccccc3cc12 returned b-catenin transl 58* and HSV augment inactive.
`O=c1[nH]c(O)c(C=Nc2ccccc2Oc2ccccc2)c(=O)[nH]1` gave b-catenin transl -2, HSV augment inactive and ROMK mod 0.14.
CC(Cc1ccccc1)NC(=O)NC(C)Cc1ccccc1 (stereo not drawn) was read as INS promoter inh 45, HSV augment inactive, ROMK mod 0.51 and MT stabilizer 2.
For COc1cccc(NP(=O)(Oc2ccccc2)Oc2ccccc2)c1 the results were b-catenin transl 0, HSV augment inactive and MT stabilizer 18*.
Screening COc1ccc(C2C(C#N)=C(N)Oc3c2c(=O)oc2ccccc32)cc1Cn1cc([N+](=O)[O-])cn1 (stereo not drawn) returned b-catenin transl 0, ROMK mod 0.64 and MT stabilizer 2.
For O=c1c2cc(Br)ccc2[nH]c(=S)n1-c1ccccc1 the results were b-catenin transl -4, INS promoter inh 73*, HSV augment inactive, ROMK mod 0.39 and MT stabilizer 3.
CC(=O)NC1CC2CCC(C1)N2 (stereo not drawn) was read as b-catenin transl 2, INS promoter inh 79*, HSV augment inactive, ROMK mod 0.4 and MT stabilizer 4.
N#Cc1c(/N=C/c2ccc(O)cc2O)sc2c1C1CCN2CC1 was read as b-catenin transl 1, INS promoter inh 8, HSV augment inactive, ROMK mod 0.43 and MT stabilizer 2.
For CC1(C)OC(c2ccccc2)=C/C(=C/C=C2C(=O)NC(=S)NC2=O)O1 the results were b-catenin transl 43, HSV augment inconclusive and MT stabilizer 6.
For COC(=O)C1=C(N)Oc2cc(C)oc(=O)c2C12C(=O)Nc1ccccc12 (stereo not drawn) the results were b-catenin transl 0, INS promoter inh -91, HSV augment inactive, ROMK mod -0.46 and MT stabilizer 1.
For COc1ccc(C2=CC(c3ccc(OC)c(OC)c3)c3c(c4ccccc4oc3=O)O2)cc1OC (stereo not drawn) the results were b-catenin transl 100* and HSV augment inactive.
For Cc1ccc(-c2cc(-c3ccc(C)cc3)[n+](C)o2)cc1 the results were INS promoter inh 79*, HSV augment inactive, ROMK mod 0.12 and MT stabilizer 4.
Screening CN1/C(=C\C=C2C(=O)NC(=S)NC2=O)C(C)(C)c2ccccc21 returned b-catenin transl 0, ROMK mod -3.6* and MT stabilizer 5.
For CC(=O)C1=C(C)OC(N)=C(C(=O)OC(C)C)C12C(=O)Nc1ccccc12 (stereo not drawn) the results were INS promoter inh 100*, HSV augment inactive, ROMK mod 0.47 and MT stabilizer 3.
Screening CCCCn1c(O)c(C=NCCCn2ccnc2)c(=O)[nH]c1=O returned b-catenin transl -6, HSV augment inactive, ROMK mod -0.35 and MT stabilizer 3.
Cc1nc2ccc(Cl)cc2c(-c2ccccc2)c1C(=O)O was read as b-catenin transl -2, HSV augment inactive and MT stabilizer 6.
`CC(C)CCCn1c(O)c(/C=C2/C=CC=N2)c(=O)[nH]c1=O` gave b-catenin transl 16, INS promoter inh -128, HSV augment inactive and MT stabilizer 31*.
O=c1c2ccccc2[nH]c(=S)n1-c1ccc(Br)cc1 was read as b-catenin transl 0, HSV augment inactive, ROMK mod -0.65 and MT stabilizer 3.
`O=[N+]([O-])NC1=NCN(Cc2ccco2)CN1Cc1ccco1` gave b-catenin transl 3, INS promoter inh -23, HSV augment inactive, ROMK mod -0.11 and MT stabilizer 4.

Screening data as filed in PubChem.
